Measurements from the EternaBench riboswitch data.

Test system: MS2 coat protein
Assay: apparent Kd, MS2 coat protein; higher = weaker binding; RNA-MaP array; FMN 200 µM where present
Procedure, shortened: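 Designs on Illumina sequencing-chip clusters, transcribed by stalled E. coli RNA polymerase, were exposed to SNAP-549-labelled MS2 coat protein in doubling steps from 0.7 or 1.5 nM up to 3 µM, without and then with constant ligand. The buffer held 100 mM Tris-HCl pH 7.5, 80 mM KCl, 4 mM MgCl2, BSA, DTT, yeast tRNA and Tween-20. Apparent Kd values are medians of filtered per-cluster binding-curve fits to green signal normalised to red-channel RNA signal and control-cluster median Fmax.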

[1] = designed as: OFF switch for flavin mononucleotide, no ligand
[2] = ligand present: flavin mononucleotide, designed as: OFF switch for flavin mononucleotide
[3] = designed as: ON switch for flavin mononucleotide, no ligand
[4] = ligand present: flavin mononucleotide, designed as: ON switch for flavin mononucleotide

Sequence	apparent Kd [1]	apparent Kd [2]	apparent Kd [3]	apparent Kd [4]
AGCUGGUGACAGCAUCGAGCUAAACAUGAGGAUCACCCAUGUAGAAGGCUGUACGGUUACCGUACAGAGGAUAUACAUAGCUCG	6.11 nM	6.3 nM	–	–
AGCUGUGACGUUACAGUUCCGUUACAUGAGGAUCACCCAUGUCAGGAUAUAUGCACUCUUGAAUCAUAGAAGGGACAGAGGUGG	161 nM	157 nM	–	–
AGCUGUGGCAGAGGAUAUACAAUCCUAAUCCAUUGCAAAUAGCGAUGGACAUGAGGAUCACCCAUGUAGAAGGCUGUCUCAGCA	297 nM	65.2 nM	–	–
AGCUGUGGCCGAGGAUAUCUAAACUCAAUAACCGAAAUAUAAUCGGACAUGAGGAUCACCCAUGUAGAGAAGGCGGUCUCAGCA	34.1 nM	71.8 nM	–	–
AGGAAGUAAGGAUAUGCUGCUCGUCACUUGCGUGAUGAGUAGCAGAAGGUACAUGAGGAUCACCCAUGUAAAAA	23.7 nM	18.5 nM	–	–
AGGAUGUUAGGAUAUCGGAUAUGCUGGAGGAGGUGGAUUUACGAGAAGGAACAUGAGGAUCACCCAUGUUGGAG	22.5 nM	25.1 nM	–	–
AGGAUUGUGCUAGGAUAUCCAGGUUUGCAACAAGGAGAAGGAGCACAUGAGGAUCACCCAUGUUCUCAAAGGCCAUGGCAAUAA	23.4 nM	84.2 nM	–	–
AGGGUAUGAACAUGAGGAUCACCCAUGUACUAGGAAACAAAUGAGGAUAUCGAUAGCAAAGCUAUCGAGAAGGCAUGGGACCCU	–	–	224 nM	51.8 nM
AGGUAACAUGAGGAUCACCCAUGUCAGGAUAUCAGUAAGAUUAGAAUAGAGUAGAGGAUGAGAAGGGACUAUAU	47 nM	41.8 nM	–	–
AGGUACGGUCGAUCAUACCAAGGUAGAAGGCGACUGGGAAUGUGAGACAUGAGGAUCACCCAUGUCGAGGAUAUACCUGAAAGU	192 nM	27.4 nM	–	–
AGGUAGUCAGGAUAUUAGUGGUAGAGGGAUAACUUUAUUGUUGAGAAGGGACAUGAGGAUCACCCAUGUUUUGU	26.3 nM	32.5 nM	–	–
AGGUCAACCACAGGAUAUGGCUAGCAUAGCUAGCCAGAAGGGUGGUCGUAACUAUGUAAAUACAUGAGGAUCACCCAUGUAUCC	–	–	134 nM	25.4 nM
AGGUGACAUGAGGAUCACCCAUGUAAGGAUAUACGGUUAGUGGAGAGAGGGAAAAGAGGUAGAAGGUACGGAGC	266 nM	142 nM	–	–
AGGUGUAGAGGAUAUCGAGUUCUUUACAUGAGGAUCACCCAUGUCCUGGGCACCCAGGACUGAGAAGGCUACACCA	478 nM	180 nM	–	–
AGUAACAGAGGAUAUACUAUUUUAUGUAUUUAUUAUUUUGAACAUGAGGAUCACCCAUGUAGAAGGCUGAAUAA	27.1 nM	22 nM	–	–
AGUAAGAUGCAGAAGGUGUCAGCGAGAGCUACGACAUGAGGAUCACCCAUGUACUAGGUAGAGUACAAGGAUAUGCAUCUUACA	–	–	324 nM	24.6 nM
AGUAAGAUGCAGAAGGUGUUAGCUAGAGCUACGACAUGAGGAUCACCCAUGUACAAAAGCCCGUACAAGGAUAUGCAUCUUACA	–	–	4.46 nM	4.21 nM
AGUAAGAUGCAGAAGGUGUUAGCUAGAGCUACGACAUGAGGAUCACCCAUGUACUAAAACCCGUACAAGGAUAUGCAUCUUACA	–	–	8.17 nM	6.47 nM
AGUACGUCAGGAUAUCUGAUGUCUAACUUCGGUUAGACAUCAGAGAAGGGACAUGAGGAUCACCCAUGUACUAG	38.7 nM	42.6 nM	–	–
AGUACUACAGGAUAUACGAGGGAGGUCCACGUGACCCUUCUACAUGAGGAUCACCCAUGUAGAAGGGUAGUACA	13.9 nM	13.9 nM	–	–
AGUACUCAAAGAGUACCCAUACGGACAUGAGGAUCACCCAUGUAGGAUAUGCUACUCAAAGAGUAGUAGAAGGACAUAUACCUC	8.91 nM	15.7 nM	–	–
AGUACUCAAAGAGUACCCAUACGGACAUGAGGAUCACCCAUGUAGGAUAUGCUACUCAAAGAGUAGUAGAAGGACAUAUUCCUC	9.52 nM	20.3 nM	–	–
AGUAGAUCAGGAUAUACAUAAAUGAUAAUUAUGUAACUUCUACAUGAGGAUCACCCAUGUAGAAGGGAUCUACA	12.6 nM	13.1 nM	–	–
AGUAGAUCAGGAUAUACGUAAAUGGUAAUUAUGUAACUUCUACAUGAGGAUCACCCAUGUAGAAGGGAUCUACA	13.6 nM	13.4 nM	–	–
AGUCAGACAGGAUAUACGUGAGUGGAAAAAGUAUGUCCACUACAUGAGGAUCACCCAUGUAGAAGGGUCUGACA	17.7 nM	14.7 nM	–	–
AGUCAGAGCAGAGGAUAUAUACAUGAGGAUCACCCAUGUGACUGACUAUGCUAGAAAUAGCAUGUAUAGAAGGCUGCUCUGACA	85 nM	223 nM	–	–
AGUCAUACAGGAUAUACAUGAGGAUCACCCAUGUUUAUCCUAAAAAAGUGAUCCUCAUGUAGAAGGGUAUGACA	15.2 nM	18.9 nM	–	–
AGUCGGAGCGGAGGAUAUACAUGAGGAUCACCCAUGUAAUAAAGUGAAGCCUGGAAACAGGCAAUGUAGAAGGCUGCUCCGACA	11 nM	74.8 nM	–	–

Sequence	apparent Kd [1]	apparent Kd [2]	apparent Kd [3]	apparent Kd [4]
AGUCGGCAUGAGAAGGGUUACAUGAGGAUCACCCAUGUGAUCAAAUCGUUAACAGGAUAUCAGGCGUCGGGCUUUACCCGGAGG	19.5 nM	125 nM	–	–
AGUCUCACUGAAGGAUAUGCAGGGUUUCAAGGGUUUCCUGCGACAUGAGGAUCACCCAUGUAAAUGCAGAAGGUCAGGACCCAA	6.63 nM	32.8 nM	–	–
AGUGCCUCGAGAGGAUAUAUACAUGAGGAUCACCCAUGUAACGAGGUGGAAACACCUCGAAAUGUAUAGAAGGCUCGAGGCACA	28.4 nM	50 nM	–	–
AGUGCGAUGGGAGGAUAUCAUGGUCUAAUUAAUAAAAGGAUCACAUGAGGAUCACCCAUGUGUCAUGAGAAGGCCCUCGAGACC	–	–	74.2 nM	11.2 nM
AGUGGGCUAGGAUAUCGAUGAACUCACAUGAGGAUCACCCAUGUGUCUUUGGUGGGCGCACGAGAAGGAGUAAGAU	40.4 nM	43.3 nM	–	–
AGUGUCAUCGAGAAGGACACGGACAUGAGGAUCACCCAUGUUCCAUGUUGUAGGAUAUCGAUGAUACAGCUACGUUUCGUAGCA	–	–	5.01 nM	4.5 nM
AGUGUCAUCGAGAAGGCCUCAACAUGAGGAUCACCCAUGUUGCAAAAUGGGAGGAUAUCGCGCGCAAAACUACGUUUCGUAGCA	–	–	30.5 nM	11.4 nM
AGUGUGAGGCAGGAUAUGCUAUAUGUUCGUAAUGCAGAAGGGUCUACAUGAGGAUCACCCAUGUGUGCGGUUGA	183 nM	523 nM	–	–
AGUUAAUAUCGAGGAUAUCCUCAUAUACAUGAGGAUCACCCAUGUAAACAUGGAGAAGGCGAUAUUAACAGCAUGUUACAUGCA	–	–	377 nM	21.9 nM
AGUUAAUAUCGAGGAUAUGUCUAGACACAUGAGGAUCACCCAUGUAUGUGUAUAGAAGGCGAUAUUAACAGCAUGUUACAUGCA	–	–	40.2 nM	16.7 nM
AGUUAUUCAGGAUAUGGUGUGUUAUACAUGAGGAUCACCCAUGUAGAUCCUGGUUAGGCCUCAGAAGGGAAUGUUA	190 nM	190 nM	–	–
AGUUGGGUCACAGGAUAUGCGCCGGCAUGCGAAGCAGAAGGGUGACGAGGUUGGGAACAUGAGGAUCACCCAUGUAUCGCAUAA	–	–	319 nM	36.5 nM
AGUUUGCGGCAGGAUAUCCAUCCGCGGUGUGGUGGAGAAGGGCUGACAUGAGGAUCACCCAUGUGCGUCCUGUA	23.2 nM	32.5 nM	–	–
AGUUUGUGAGGAUAUCCAAUAUAUGACAUGAGGAUCACCCAUGUUUCCACUCGUACCUCCGGAGAAGGCACUGCGA	21.5 nM	22.9 nM	–	–
AUAAAACAUGAGGAUCACCCAUGUCAGGAUAUACCAUUCCCAUGCCAGCAUUAAAAUGGUAGAAGGGACAUGGC	49.2 nM	27.2 nM	–	–
AUAAAGUGAGGAUAUGUAAAAAUAACGAAAGUUAUAAAUAAACAGAAGGCACAUGAGGAUCACCCAUGUCCAAU	26.8 nM	43.1 nM	–	–
AUAAAUAUAGCGAUAUGAUCGAGAGAUCAUGUCGCUAAUGUUAGAAGGACAUGAGGAUCACCCAUGUAGGAUAUGGGAGUAUGA	–	–	197 nM	86 nM
AUAAGCUCGUCAGGAUAUGCGACACUGUUUCUGCAGUGUGGUAUGAUCACAUGAGGAUCACCCAUGUAGAAGGGACGAGCUUAU	6.66 nM	13.9 nM	–	–
AUAAGUGAAAGCUAAAGAUUAGCCGAGGAUAUACAUGAGGAUCACCCAUGUAAGGGUCGCCUUCUGUAGAAGGCGGCGGUCUAG	40.5 nM	76.5 nM	–	–
AUAAUGUAAGGAUAUCAGUCGACUAGCUGCGGCUAGUCGACUGAGAAGGUACAUGAGGAUCACCCAUGUGUUCC	133 nM	868 nM	–	–
AUAAUGUGAGGAUAUCAGUCGUACAGCUUCGGCUGUACGACUGAGAAGGCACAUGAGGAUCACCCAUGUGGUCA	499 nM	84.2 nM	–	–
AUAAUUUUAUAUAUCAUAUAAAUCAGAAGGCAUAACAUGAGGAUCACCCAUGUAUAUUAUUGUUAUGAGGAUAUGAUUUCGUUA	9.12 nM	42.5 nM	–	–
AUAAUUUUAUUUUUCUAUUUCAUCAGAAGGCAUUACAUGAGGAUCACCCAUGUUUUGGAUAGUAAUGAGGAUAUGAUAUGGUUA	10.2 nM	18.6 nM	–	–
AUACAUACAAAGUUACAUGAGGAUCACCCAUGUUUAUUGGGAAGAAGGGUAACAUUAUUAGAUGUAUAGGAUAUUUCACAAUUG	–	–	537 nM	275 nM
AUACAUGAGGAUCACCCAUGUAAUUAAUUAAUUAAUAAGAUCUAGGAUAUCAGCUCGAAUAGAGCUGAGAAGGAGAUCACAUGU	–	–	23 nM	14.4 nM
AUACAUGAGGAUCACCCAUGUCGCAGGUUAAGGCCCAAACCGAGAAGGGAUUCGGUCAAGCCUAAUCAGGAUAUCGGUGGAGCC	–	–	93.4 nM	62.1 nM
AUACCUUAUGAGAAGGCGAUCAUGAAACAUGAUCGAGGAUAUCAUGUAAACAUGAGGAUCACCCAUGUAUGGGUAUUAUGGUAA	–	–	26.5 nM	9.1 nM
